# Measurements from different studies.
# Compare with care: the assays were run in different laboratories. pIC50: −log10 of the molar value.
SMILES,target or system,assay,test system,conditions,endpoint,result
O=C(NCc1ccccc1)c1cn(Cc2ccc(C(F)(F)F)cc2)c2ccc(Oc3ccccc3)cc2c1=O,MCF7,"cell growth or viability, MTT",,48 h,pIC50,5.19
O=c1c2ccccc2[se]n1-c1ccccc1,Chikungunya virus,viral replication,Vero,24 h,pIC50,5.69
O=C(N1CCC2(CC1)OCC(CN1CCCCS1(=O)=O)O2)C1(c2ccc(Cl)cc2)CCCC1 (centres unmarked),Chikungunya virus,"viral replication, inhibitor",,40 µM,inhibition,55%
O=C(NCc1ccc(F)cc1)c1cn(Cc2ccc(C(F)(F)F)cc2)c2ccc(Oc3ccccc3)cc2c1=O,MCF7,"cell growth or viability, MTT",,,pIC50,> 4.92
S=c1[nH]nc(NCNc2n[nH]c(=S)s2)s1,Xanthomonas oryzae,microbial growth,,,EC50,16 µg/mL
CC[C@H](C)C[C@H](C)CCCCCCCCC(=O)N[C@H]1C[C@@H](O)[C@@H](NCCN)NC(=O)[C@@H]2[C@@H](O)CCN2C(=O)[C@H]([C@H](O)CCN)NC(=O)[C@H]([C@H](O)[C@@H](O)c2ccc(O)cc2)NC(=O)[C@@H]2C[C@@H](O)CN2C(=O)[C@H]([C@@H](C)O)NC1=O,Candidozyma auris,"microbial growth, broth dilution",,48 h,MIC,2 µg/mL
O=C(NCc1ccc(F)cc1)c1cn(Cc2ccc(F)cc2)c2ccc(Oc3ccccc3)cc2c1=O,MCF7,"cell growth or viability, MTT",,,pIC50,≤ 3.70
O=c1cc(CSc2ccc(N=Cc3ccccc3[N+](=O)[O-])cc2)occ1O,,"DPPH scavenging, absorbance",,30 min,pIC50,4.85
CC(C)C[C@@H](NC(=O)[C@H](C)NC(=O)CNC(=O)[C@@H](NC=O)C(C)C)C(=O)N[C@@H](C)C(=O)N[C@@H](C(=O)N[C@H](C(=O)N[C@@H](C(=O)N[C@@H](Cc1c[nH]c2ccccc12)C(=O)N[C@H](CC(C)C)C(=O)N[C@@H](Cc1cc2ccccc2[nH]1)C(=O)N[C@H](CC(C)C)C(=O)N[C@@H](Cc1c[nH]c2ccccc12)C(=O)N[C@H](CC(C)C)C(=O)N[C@@H](Cc1c[nH]c2ccccc12)C(=O)NCCO)C(C)C)C(C)C)C(C)C,MCF7,"cell growth or viability, SRB",,48 h,GI50,0.0233 µM
O=c1cc(CSc2ccc(N=Cc3ccc([N+](=O)[O-])cc3)cc2)occ1O,,"DPPH scavenging, absorbance",,30 min,pIC50,4.54
O=C(NCc1ccc(C(F)(F)F)cc1)c1cn(Cc2ccc(F)cc2)c2ccc(Oc3ccccc3)cc2c1=O,MCF7,"cell growth or viability, MTT",,24 h,pIC50,3.96
Cc1cccc(C=Nc2ccc(SCc3cc(=O)c(O)co3)cc2)c1,,"DPPH scavenging, absorbance",,30 min,pIC50,4.57
CCCCCCN(CC1COC2(CCN(C(=O)C3(c4ccccc4)CCCC3)CC2)O1)S(=O)(=O)N(C)Cc1ccccc1 (centres unmarked),Chikungunya virus,"viral replication, inhibitor",,40 µM,inhibition,70%
COc1ccc(C=Nc2ccc(SCc3cc(=O)c(O)co3)cc2)cc1,,"DPPH scavenging, absorbance",,30 min,pIC50,4.81
N.N.[Cl][Pt][Cl],SW-620,"cell growth or viability, MTT",,72 h,pIC50,5.17
O=c1cc(CSc2ccc(N=Cc3ccccc3C(F)(F)F)cc2)occ1O,,"DPPH scavenging, absorbance",,30 min,pIC50,4.44
N.N.[Cl][Pt][Cl],MCF7,"cell growth or viability, MTT",,48 h,pIC50,4.56
